From PubChem BioAssay AID504677 (The Scripps Research Institute Molecular Screening Center, 2011)
Calls of active or inactive are those of the source.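 Rule for the calls: active = compounds with IC50 half-inhibiting concentration of 10 µM or lower; inactive = IC50 above 10 µM.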

These compounds were tested on E. coli V3065 expressing H. pylori AddAB, T4 phage, OD growth (assay: AddAB helicase-nuclease blockers, potency curves – absorbance, E. coli V3065, T4 phage, powder samples, late-stage follow-up (AID 504677)).
Method in brief: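 Assay system: addAB+ E. coli strain V3065; timing: 60 min compound-cell pre-incubation, then 18 h phage exposure at 37 °C; replicates: each concentration tested in triplicate; signal: absorbance at 600 nm as bacterial growth measure; read-out basis: IC50 from sigmoidal fit of percent inhibition versus concentration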

Structure (SMILES) | IC50
O=C(Nc1ncccn1)c1ccc([N+](=O)[O-])o1 | 7.54 µM
O=C(Nc1cccc(NC(=O)c2ccccc2Cl)c1)c1ccc([N+](=O)[O-])o1 | > 13.2 µM (inactive)
C=CCn1c(Sc2ncc([N+](=O)[O-])s2)n[nH]c1=O | 14.8 µM (inactive)
N#Cc1c(NC(=O)c2ccc([N+](=O)[O-])o2)sc2c1CCC2 | 17.8 µM (inactive)
Cc1cccnc1NC(=O)c1ccc([N+](=O)[O-])o1 | 19.6 µM (inactive)
O=C(NCc1cccnc1)c1ccc([N+](=O)[O-])o1 | 18.9 µM (inactive)
O=C(OCC(=O)c1cccs1)c1ccc([N+](=O)[O-])o1 | 53.3 µM (inactive)
O=C(Nc1ccc(N2CCOCC2)cc1)c1ccc([N+](=O)[O-])o1 | 11.8 µM (inactive)
NC(=O)c1ccsc1NC(=O)COC(=O)c1ccc([N+](=O)[O-])o1 | 5.83 µM
Cc1ccc2nc(/C(C#N)=C\c3ccc([N+](=O)[O-])o3)[nH]c2c1 | 9.42 µM
CCn1cc(C(=O)O)c(=O)c2cnc(N3CCN(C(=S)Nc4ccccc4C(F)(F)F)CC3)nc21 | 35.5 µM (inactive)
CC(=O)Nc1ccc2nc(NC(=O)c3ccc([N+](=O)[O-])o3)sc2c1 | > 119 µM (inactive)
